Measured values as given in ChEMBL document CHEMBL1137087, “Discovery of novel 2,8-diazaspiro[4.5]decanes as orally active glycoprotein IIb-IIIa antagonists” (J Med Chem, 2004).
Several values for one entry are separate records, joined by “and”; a condition that tells them apart may be missing. Equal entries are not always repeated.

Assays:
[1] = biological target: Integrin alpha-IIb/beta-3 (Homo sapiens, UniProt P05106+P08514); assay: Tested for inhibition of the binding of fibrinogen to purified human GPIIb-IIIa in a 96-well format (ELISA assay); assay type: protein-complex assay
Method in brief: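 Purified GPIIb-IIIa or vitronectin receptor, 0.5 μg/well, coated overnight at 4 °C, BSA-blocked. Compound plus 10 nM biotinylated ligand added in triplicate, 2 h at room temperature, pH 7.4 Tris with CaCl2 and BSA.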

[2] = (§1) Area under curve was determined after oral administration in rats; assay type: ADME, organism-based; set-up: concentration or dose not given beside the values; details: rat, in vivo
Method in brief: (§2)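 Sprague Dawley rats instrumented 2 days before, conscious; prodrug in water given orally and free acid in 50% PEG-300 intravenously, 1 mg/kg each, six rats per group. Serial blood sampling on EDTA or citrate; plasma deproteinized with acetonitrile plus internal standard, filtered. AUC, Cmax and t1/2β from mean concentration–time curves; F = oral AUC / iv AUC.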

Mus musculus [3] = assay: Compound was tested for bleeding time in mice at a dose of 40 mg/kg vs DMSO (vehicle); assay type: functional
Method in brief: (§3)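 Anesthetized female C57/bl mice given an iv tail-vein bolus in 10% DMSO in water (~150 μL); vehicle controls received DMSO. Tail transected 2 mm from the tip and immersed in 37 °C normal saline. Bleeding time recorded to cessation of flow by visual inspection, up to 900 s.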

Mus musculus [4] = assay: Compound was tested for bleeding time in mice at a dose of 10 mg/kg vs DMSO (vehicle); assay type: functional; method in brief: as §3
Mus musculus [5] = assay: Compound was tested for bleeding time in mice at a dose of 50 mg/kg vs DMSO (vehicle); assay type: functional; method in brief: as §3
Mus musculus [6] = assay: Compound was tested for bleeding time in mice at a dose of 100 mg/kg vs DMSO (vehicle); assay type: functional; method in brief: as §3
[7] = Clearance of the drug was measured in cynomolgus; assay type: ADME; details: cercopithecidae, in vivo; read-out: CI
Method in brief: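 Fasted, chair-restrained cynomolgus monkeys. Active acid given as a 15 min iv infusion in 50% PEG-300 diluted with plasmalyte; prodrug given a week later in water by nasogastric tube to the same animals. EDTA plasma sampled over 0–48 h and assayed by LC/MS/MS. t1/2β taken from the terminal log-linear phase; Vz = dose/(AUCINF·λz); F corrected for molecular weight and dose.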

Canis familiaris = species: Canis familiaris; assay: Clearance of the drug was measured in the plasma of dog; assay type: ADME, organism-based, Canis lupus familiaris; details: in vivo
Method in brief: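 Fasted male beagle dogs (n = 4): prodrug at 1 mg/kg orally, active drug intravenously. Plasma drug measured by LC/MS/MS. t1/2β from the linear portion of the log concentration–time curve; Vz = dose/(AUCINF·λz); F corrected for molecular weight and dose differences.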

[8] = as §1; assay type: ADME, organism-based; details: rat, in vivo; method in brief: as §2
[9] = Inhibition of Human umbilical vein endothelial cells (HUVEC) adhesion to Vitronectin; assay type: cell-based
[10] = Inhibition of Human umbilical vein endothelial cells (HUVEC) adhesion to fibronectin; assay type: cell-based
Integrin alpha-V/beta-3 = Integrin alpha-V/beta-3 (Homo sapiens, UniProt P05106+P06756); assay: Inhibition of vitronectin binding to Vitronectin receptor (alpha V beta 3); assay type: protein-complex assay
Method in brief: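 Purified GPIIb-IIIa or vitronectin receptor, 0.5 μg/well, coated overnight at 4 °C, BSA-blocked. Compound plus 10 nM biotinylated ligand added in triplicate, 2 h at room temperature, pH 7.4 Tris with CaCl2 and BSA. Detected by anti-biotin alkaline phosphatase conjugate, read at 405 nm; BSA-well binding subtracted; IC50 from three experiments.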

Rattus norvegicus = species: Rattus norvegicus; assay: Bioavailability in rat; assay type: ADME, organism-based; details: in vivo; method in brief: as §2
[11] = Inhibition of Human umbilical vein endothelial cells (HUVEC) adhesion to vitronectin; assay type: cell-based

Integrin alpha-V/beta-3, sequence (P05106 27-788 limits assumed): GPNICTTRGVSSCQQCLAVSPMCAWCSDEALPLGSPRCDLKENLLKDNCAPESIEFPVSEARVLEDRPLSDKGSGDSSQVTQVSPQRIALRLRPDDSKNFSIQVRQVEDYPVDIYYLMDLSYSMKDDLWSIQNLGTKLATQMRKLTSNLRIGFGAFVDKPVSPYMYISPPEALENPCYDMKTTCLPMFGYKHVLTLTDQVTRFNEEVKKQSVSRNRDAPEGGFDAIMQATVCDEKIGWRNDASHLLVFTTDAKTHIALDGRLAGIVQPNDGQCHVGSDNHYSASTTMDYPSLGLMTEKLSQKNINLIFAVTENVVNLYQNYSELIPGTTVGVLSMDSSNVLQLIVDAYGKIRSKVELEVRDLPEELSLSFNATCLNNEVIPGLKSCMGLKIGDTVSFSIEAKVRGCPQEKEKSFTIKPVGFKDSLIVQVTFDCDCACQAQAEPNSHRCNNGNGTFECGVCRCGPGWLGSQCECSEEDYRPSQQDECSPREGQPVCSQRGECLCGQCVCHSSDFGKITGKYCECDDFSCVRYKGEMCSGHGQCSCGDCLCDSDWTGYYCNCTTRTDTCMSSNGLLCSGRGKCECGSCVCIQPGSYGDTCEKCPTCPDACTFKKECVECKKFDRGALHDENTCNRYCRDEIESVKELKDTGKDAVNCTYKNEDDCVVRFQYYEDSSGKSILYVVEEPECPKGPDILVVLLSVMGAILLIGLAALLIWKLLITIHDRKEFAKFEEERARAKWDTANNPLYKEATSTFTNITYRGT
Integrin alpha-V/beta-3, sequence (P06756 31-889 limits assumed): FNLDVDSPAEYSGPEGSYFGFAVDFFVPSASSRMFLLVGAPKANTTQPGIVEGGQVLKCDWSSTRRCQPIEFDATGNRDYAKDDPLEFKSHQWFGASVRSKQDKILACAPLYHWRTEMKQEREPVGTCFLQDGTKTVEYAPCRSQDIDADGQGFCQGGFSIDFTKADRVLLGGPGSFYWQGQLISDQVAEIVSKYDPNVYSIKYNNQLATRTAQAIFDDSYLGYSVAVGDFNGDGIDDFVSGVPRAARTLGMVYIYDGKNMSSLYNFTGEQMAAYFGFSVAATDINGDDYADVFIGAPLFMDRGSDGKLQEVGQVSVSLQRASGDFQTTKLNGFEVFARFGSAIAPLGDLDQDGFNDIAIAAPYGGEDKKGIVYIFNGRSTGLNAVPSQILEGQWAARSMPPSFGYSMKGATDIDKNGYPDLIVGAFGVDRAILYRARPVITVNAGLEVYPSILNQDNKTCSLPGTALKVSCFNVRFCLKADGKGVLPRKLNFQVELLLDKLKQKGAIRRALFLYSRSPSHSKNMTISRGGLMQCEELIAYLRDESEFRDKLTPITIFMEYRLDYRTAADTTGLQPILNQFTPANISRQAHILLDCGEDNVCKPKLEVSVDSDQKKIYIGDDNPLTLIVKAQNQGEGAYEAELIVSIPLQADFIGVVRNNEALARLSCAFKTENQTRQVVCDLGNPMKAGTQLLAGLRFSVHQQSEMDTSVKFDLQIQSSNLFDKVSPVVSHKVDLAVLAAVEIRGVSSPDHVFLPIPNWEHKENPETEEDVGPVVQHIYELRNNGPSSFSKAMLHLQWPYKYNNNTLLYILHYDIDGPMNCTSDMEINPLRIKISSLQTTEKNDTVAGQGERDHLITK
Integrin alpha-V/beta-3, sequence (P06756 891-1048 limits assumed): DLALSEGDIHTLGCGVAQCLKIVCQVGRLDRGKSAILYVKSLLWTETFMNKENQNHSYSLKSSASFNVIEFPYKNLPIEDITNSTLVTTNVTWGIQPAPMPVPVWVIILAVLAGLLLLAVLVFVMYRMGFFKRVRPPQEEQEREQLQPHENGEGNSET
Integrin alpha-IIb/beta-3, sequence (P05106 27-788 limits assumed): as the sequence (P05106 27-788 limits assumed) above
Integrin alpha-IIb/beta-3, sequence (P08514 32-887 limits assumed): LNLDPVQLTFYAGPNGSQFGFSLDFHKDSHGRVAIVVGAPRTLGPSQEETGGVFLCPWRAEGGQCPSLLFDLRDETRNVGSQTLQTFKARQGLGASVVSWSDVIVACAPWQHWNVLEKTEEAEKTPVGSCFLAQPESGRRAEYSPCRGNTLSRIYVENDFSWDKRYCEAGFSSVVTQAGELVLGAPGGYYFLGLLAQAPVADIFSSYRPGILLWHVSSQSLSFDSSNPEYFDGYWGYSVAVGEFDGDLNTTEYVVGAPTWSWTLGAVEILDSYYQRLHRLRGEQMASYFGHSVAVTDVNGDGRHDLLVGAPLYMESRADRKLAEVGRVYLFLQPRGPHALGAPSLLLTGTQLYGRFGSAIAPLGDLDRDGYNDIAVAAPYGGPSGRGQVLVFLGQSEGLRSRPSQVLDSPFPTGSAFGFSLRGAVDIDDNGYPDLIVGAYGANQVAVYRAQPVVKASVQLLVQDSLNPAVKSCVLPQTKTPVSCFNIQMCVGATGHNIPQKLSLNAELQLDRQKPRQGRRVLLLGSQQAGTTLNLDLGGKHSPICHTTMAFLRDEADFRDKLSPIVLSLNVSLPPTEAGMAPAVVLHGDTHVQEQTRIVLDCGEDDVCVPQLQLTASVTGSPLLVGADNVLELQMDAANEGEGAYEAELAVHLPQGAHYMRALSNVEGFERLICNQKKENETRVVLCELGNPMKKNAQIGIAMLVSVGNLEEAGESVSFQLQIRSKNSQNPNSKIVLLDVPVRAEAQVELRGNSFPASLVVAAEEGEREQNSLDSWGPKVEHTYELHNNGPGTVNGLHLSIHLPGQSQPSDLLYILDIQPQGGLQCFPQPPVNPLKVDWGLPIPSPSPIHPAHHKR
Integrin alpha-IIb/beta-3, sequence (P08514 891-1039 limits assumed): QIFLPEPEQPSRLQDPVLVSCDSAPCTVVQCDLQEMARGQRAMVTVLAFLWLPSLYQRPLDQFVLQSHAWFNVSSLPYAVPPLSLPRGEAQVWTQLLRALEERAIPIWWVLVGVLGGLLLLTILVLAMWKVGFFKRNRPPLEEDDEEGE

Structure (SMILES)	IC50 [1]	other results
Cc1ccc(S(=O)(=O)N[C@@H](CNC(=O)N2CCC3(CC2)C(=O)N(c2ccc(C(=N)N)cc2)C(=O)N3C)C(=O)O)cc1	2 nM	–
N=C(N)c1ccc(N2CC3(CCN(C(=O)CCCC(=O)O)CC3)NC2=O)cc1	751 nM	–
CN1C(=O)N(c2ccc(C(=N)N)cc2)C(=O)C12CCN(C(=O)CCCC(=O)O)CC2	100 nM	–
CCOC(=O)CCNC(=O)N1CCC2(CC1)CN(c1ccc(C(=N)NO)cc1)C(=O)N2C	–	AUC [2]: 24 ng·h/mL
N=C(N)c1ccc(N2CC3(CCN(C(=O)CC(=O)O)CC3)CC2=O)cc1	25000 nM	–
NC(=NN1CCOCC1)c1ccc(N2CCC3(CCN(C(=O)CCCC(=O)O)CC3)C2=O)cc1	4180 nM	–
CN1C(=O)N(c2ccc(C(=N)N)cc2)CC12CCN(C(=O)NCCC(=O)O)CC2	400 nM	–
N=C(N)c1ccc(N2C(=O)NC3(CCN(C(=O)CCCC(=O)O)CC3)C2=O)cc1	21 nM	–
CN1C(=O)N(c2ccc(C(=N)N)cc2)CC12CCN(C(=O)CC(CC(=O)O)c1ccccc1)CC2 (centres undefined)	20 nM	–
CCCCOC(=O)N[C@@H](CCC(=O)N1CCC2(CC1)CCN(c1ccc(C(=N)NO)cc1)C2=O)C(=O)OCC	–	AUC [2]: 184 ng·h/mL
N=C(N)c1ccc(N2C(=O)CC3(CCN(C(=O)CCCC(=O)O)CC3)C2=O)cc1	430 nM	–
Cc1noc(C)c1S(=O)(=O)N[C@@H](CCC(=O)N1CCC2(CC1)CCN(c1ccc(C(=N)N)cc1)C2=O)C(=O)O	5 nM	Bleeding time (Mus musculus [3]): 196.5 s; Bleeding time (Mus musculus [4]): 96.7 s; Bleeding time (Mus musculus [5]): 562.5 s; Bleeding time (Mus musculus [6]): 890.6 s
N=C(N)c1ccc(N2CC3(CCN(C(=O)NCCC(=O)O)CC3)CC2=O)cc1	350 nM	–
CN1C(=O)N(c2ccc(C(=N)N)cc2)CC12CCN(C(=O)CCCC(=O)O)CC2	1020 nM	–
N=C(N)c1ccc(N2CC3(CCN(C(=O)CCCC(=O)O)CC3)CC2=O)cc1	650 nM	–
C[C@H](CC(=O)O)CC(=O)N1CCC2(CC1)CCN(c1ccc(C(=N)N)cc1)C2=O	5 nM	–
CC(C)(COC(=O)N1CCC2(CC1)CC(=O)N(c1ccc(C(=N)N)cc1)C2)C(=O)O	15000 nM	–
N=C(N)c1ccc(N2CCC3(CCN(C(=O)CC(CC(=O)O)c4ccccc4)CC3)C2=O)cc1 (centres undefined)	90 nM	–
N=C(N)c1ccc(N2CCC3(CCN(CCCCC(=O)O)CC3)C2=O)cc1	7800 nM	–
CCOC(=O)CCNC(=O)N1CCC2(CC1)CCN(c1ccc(C(=N)NO)cc1)C2=O	–	clearance [7]: 5.12 mL/min/kg; CI (Canis familiaris): 8.43 mL/min/kg; AUC [8]: 565 ng·h/mL
Cc1noc(C)c1S(=O)(=O)N[C@@H](CCC(=O)N1CCC2(CC1)C(=O)N(c1ccc(C(=N)N)cc1)C(=O)N2C)C(=O)O	16 nM	–
CCOC(=O)CCNC(=O)N1CCC2(CC1)CC(=O)N(c1ccc(C(=N)NO)cc1)C2	–	AUC [2]: 95.6 ng·h/mL
CCOC(=O)COCC(=O)N1CCC2(CC1)CCN(c1ccc(C(=N)NO)cc1)C2=O	–	clearance [7]: 2.7 mL/min/kg; CI (Canis familiaris): 3.28 mL/min/kg; AUC [2]: 651 ng·h/mL

Structure (SMILES)	IC50 [1]	other results
CCNC(=N)c1ccc(N2CCC3(CCN(C(=O)CCCC(=O)O)CC3)C2=O)cc1	841 nM	–
CN1C(=O)N(c2ccc(C(=N)N)cc2)C(=O)C12CCN(C(=O)NC(CC(=O)O)c1ccccc1)CC2 (centres undefined)	50 nM	–
CN1C(=O)N(c2ccc(C(=N)N)cc2)C(=O)C12CCN(C(=O)CC(CC(=O)O)c1ccccc1)CC2 (centres undefined)	32 nM	–
CCCCOC(=O)N[C@@H](CCC(=O)N1CCC2(CC1)CC(=O)N(c1ccc(C(=N)N)cc1)C2=O)C(=O)O	30 nM	–
N=C(N)c1ccc(N2CCC3(CCN(C(=O)CC(=O)O)CC3)C2=O)cc1	15800 nM	–
N=C(N)c1ccc(N2CCC3(CCN(C(=O)CCCC(=O)O)CC3)C2=O)cc1	4 nM	IC50 [9]: > 50000 nM; IC50 [10]: > 50000 nM; IC50 (Integrin alpha-V/beta-3): > 50000 nM
CCOC(=O)CCNC(=O)N1CCC2(CC1)C(=O)N(c1ccc(C(=N)NO)cc1)C(=O)N2C	–	AUC [2]: 60 ng·h/mL
CCOC(=O)CC(CC(=O)N1CCC2(CC1)CCN(c1ccc(C(=N)NO)cc1)C2=O)c1ccccc1 (centres undefined)	–	AUC [2]: 7.9 ng·h/mL
CCOC(=O)CCCC(=O)N1CCC2(CC1)CCN(c1ccc(C(=N)NO)cc1)C2=O	–	clearance [7]: 6.51 mL/min/kg; CI (Canis familiaris): 6.44 mL/min/kg; AUC [2]: 501 ng·h/mL
C[C@@H](CC(=O)O)CC(=O)N1CCC2(CC1)CCN(c1ccc(C(=N)N)cc1)C2=O	4 nM	–
N=C(N)c1ccc(N2C(=O)CC3(CCN(C(=O)NCCC(=O)O)CC3)C2=O)cc1	410 nM	–
N=C(N)c1ccc(N2CC3(CCN(C(=O)CCCCC(=O)O)CC3)CC2=O)cc1	7300 nM	–
CC(CC(=O)O)NC(=O)N1CCC2(CC1)CCN(c1ccc(C(=N)N)cc1)C2=O (centres undefined)	4 nM	–
C[C@H](CC(=O)O)NC(=O)N1CCC2(CC1)CCN(c1ccc(C(=N)N)cc1)C2=O	5 nM	–
CCCCOC(=O)N[C@@H](CCC(=O)N1CCC2(CC1)CCN(c1ccc(C(=N)N)cc1)C2=O)C(=O)O	5 nM	–
N=C(N)c1ccc(N2CCC3(CCN(C(=O)NCCC(=O)O)CC3)C2=O)cc1	4 nM and 3.9 nM	IC50 (Integrin alpha-V/beta-3): > 50000 nM
N=C(N)c1ccc(N2CCC3(CCN(C(=O)COCC(=O)O)CC3)C2=O)cc1	17 nM	IC50 (Integrin alpha-V/beta-3): > 50000 nM
CCCCOC(=O)N[C@@H](CCC(=O)N1CCC2(CC1)C(=O)N(c1ccc(C(=N)NO)cc1)C(=O)N2C)C(=O)OCC	–	F (Rattus norvegicus): Not detected
N=C(N)c1ccc(N2CC3(CCN(C(=O)CCC(=O)O)CC3)CC2=O)cc1	10500 nM	–
N=C(N)c1ccc(N2CCC3(CCN(C(=O)CCC(=O)O)CC3)C2=O)cc1	5600 nM	–
N=C(N)c1ccc(N2C(=O)NC3(CCN(C(=O)NCCC(=O)O)CC3)C2=O)cc1	329 nM	–
CCOC(=O)CCNC(=O)N[C@H]1CCN(c2ccc(C(=N)N)cc2)C1=O [ORBOFIBAN]	2.38 nM	–
CCOC(=O)COC1CCN(C(=O)[C@H](C)NC(=O)c2ccc(/C(N)=N/O)cc2)CC1 [SIBRAFIBAN]	1.14 nM	IC50 [10]: > 50000 nM; IC50 [11]: > 50000 nM; IC50 (Integrin alpha-V/beta-3): > 50000 nM
